From ChEMBL document CHEMBL1146375, “Synthetic studies on novel benzimidazolopeptides with antimicrobial, cytotoxic and anthelmintic potential” (2007)
Converted amounts (≈) assume the structure as drawn.

Each compound was assayed on Bacillus subtilis (assay: Antibacterial activity against Bacillus subtilis NCIM 2063 after 18 hrs by disc diffusion method). Details: not given.
Format: functional
Method in brief: (§1)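 Modified Kirby-Bauer disc diffusion. Plates inoculated with spore suspension (about 6 × 10⁴ spores mL^-1). Sterile 6 mm paper discs carried test samples at 10 mg mL^-1; ciprofloxacin disc as reference, DMF disc as negative control. Plates held 18 h at 37 °C. Inhibition zone diameters (mm) averaged over triplicate sets.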

Compound | inhibition zone (IZ) [mm]
COC(=O)[C@H](CCCNC(=N)N[N+](=O)[O-])NC(=O)[C@@H]1CCCN1C(=O)c1cc(I)c(-c2nc3cc(C)c(C)cc3[nH]2)c(I)c1 | 17

These compounds were tested on Staphylococcus aureus (assay: Antibacterial activity against Staphylococcus aureus NCIM 2079 after 18 hrs by disc diffusion method). Details: not given.
Format: functional
Method in brief: as §1

Compound | inhibition zone (IZ) [mm]
COC(=O)[C@H](CCCNC(=N)N[N+](=O)[O-])NC(=O)[C@@H]1CCCN1C(=O)c1cc(I)c(-c2nc3cc(C)c(C)cc3[nH]2)c(I)c1 | 12

What follows are compounds tested on Pseudomonas aeruginosa (assay: Antibacterial activity against Pseudomonas aeruginosa NCIM 2034 after 18 hrs by disc diffusion method). Details: not given.
Format: functional
Method in brief: as §1

Compound | inhibition zone (IZ) [mm]
COC(=O)[C@H](CCCNC(=N)N[N+](=O)[O-])NC(=O)[C@@H]1CCCN1C(=O)c1cc(I)c(-c2nc3cc(C)c(C)cc3[nH]2)c(I)c1 | 27

What follows are compounds tested on Escherichia coli (assay: Antibacterial activity against Escherichia coli NCIM 2065 after 18 hrs by disc diffusion method). Details: not given.
Format: functional
Method in brief: as §1

Compound | inhibition zone (IZ) [mm]
COC(=O)[C@H](CCCNC(=N)N[N+](=O)[O-])NC(=O)[C@@H]1CCCN1C(=O)c1cc(I)c(-c2nc3cc(C)c(C)cc3[nH]2)c(I)c1 | 18

The compounds below were run on Candida albicans (assay: Antifungal activity against Candida albicans MUCC 29 after 48 hrs by disc diffusion method). Details: not given.
Format: functional
Method in brief: (§2)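 Agar well diffusion on plates inoculated with spore suspension in normal saline from cultures on Sabouraud's broth. Wells punched and loaded with test samples or griseofulvin at 10 mg mL^-1, with DMSO as negative control. Incubated 48 h at 37 °C.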

Compound | inhibition zone (IZ) [mm]
COC(=O)[C@H](CCCNC(=N)N[N+](=O)[O-])NC(=O)[C@@H]1CCCN1C(=O)c1cc(I)c(-c2nc3cc(C)c(C)cc3[nH]2)c(I)c1 | 23

The compounds below were run on Microsporum audouinii (assay: Antifungal activity against Microsporum audouinii MUCC 545 after 48 hrs by disc diffusion method). Details: not given.
Format: functional
Method in brief: as §2

Compound | inhibition zone (IZ) [mm]
COC(=O)[C@H](CCCNC(=N)N[N+](=O)[O-])NC(=O)[C@@H]1CCCN1C(=O)c1cc(I)c(-c2nc3cc(C)c(C)cc3[nH]2)c(I)c1 | 10

These compounds were tested on Trichophyton benhamiae (assay: Antifungal activity against Trichophyton mentagrophytes MUCC 665 after 48 hrs by disc diffusion method). Details: not given.
Format: functional, Arthroderma benhamiae
Method in brief: as §2

Compound | inhibition zone (IZ) [mm]
COC(=O)[C@H](CCCNC(=N)N[N+](=O)[O-])NC(=O)[C@@H]1CCCN1C(=O)c1cc(I)c(-c2nc3cc(C)c(C)cc3[nH]2)c(I)c1 | 12

What follows are compounds tested on Aspergillus niger (assay: Antifungal activity against Aspergillus niger MUCC 177 after 48 hrs by disc diffusion method). Details: not given.
Format: functional
Method in brief: as §2

Compound | inhibition zone (IZ) [mm]
COC(=O)[C@H](CCCNC(=N)N[N+](=O)[O-])NC(=O)[C@@H]1CCCN1C(=O)c1cc(I)c(-c2nc3cc(C)c(C)cc3[nH]2)c(I)c1 | 14

What follows are compounds tested on Bacillus subtilis (assay: Antibacterial activity against Bacillus subtilis NCIM 2063 after 18 hrs by tube dilution method). Details: NCIM 2063, 18 h.
Format: functional
Method in brief: (§3)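 Tube dilution MIC. Stock diluted in sterile broth to seven concentrations from 200 to 3.1 […]. Each tube inoculated with one loopful of test bacterium and incubated 18 h at 37 °C. MIC read from presence or absence of growth.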

Compound | MIC [µg/mL]
COC(=O)[C@H](CCCNC(=N)N[N+](=O)[O-])NC(=O)[C@@H]1CCCN1C(=O)c1cc(I)c(-c2nc3cc(C)c(C)cc3[nH]2)c(I)c1 | 6 (≈ 7.23 µM)

These compounds were tested on Staphylococcus aureus (assay: Antibacterial activity against Staphylococcus aureus NCIM 2079 after 18 hrs by tube dilution method). Details: NCIM 2079, 18 h.
Format: functional
Method in brief: as §3

Compound | MIC [µg/mL]
COC(=O)[C@H](CCCNC(=N)N[N+](=O)[O-])NC(=O)[C@@H]1CCCN1C(=O)c1cc(I)c(-c2nc3cc(C)c(C)cc3[nH]2)c(I)c1 | 12.5 (≈ 15.1 µM)

Each compound was assayed on Pseudomonas aeruginosa (assay: Antibacterial activity against Pseudomonas aeruginosa NCIM 2034 after 18 hrs by tube dilution method). Details: NCIM 2034, 18 h.
Format: functional
Method in brief: as §3

Compound | MIC [µg/mL]
COC(=O)[C@H](CCCNC(=N)N[N+](=O)[O-])NC(=O)[C@@H]1CCCN1C(=O)c1cc(I)c(-c2nc3cc(C)c(C)cc3[nH]2)c(I)c1 | 6 (≈ 7.23 µM)

What follows are compounds tested on Escherichia coli (assay: Antibacterial activity against Escherichia coli NCIM 2065 after 18 hrs by tube dilution method). Details: NCIM 2065, 18 h.
Format: functional

Compound | MIC [µg/mL]
COC(=O)[C@H](CCCNC(=N)N[N+](=O)[O-])NC(=O)[C@@H]1CCCN1C(=O)c1cc(I)c(-c2nc3cc(C)c(C)cc3[nH]2)c(I)c1 | 12.5 (≈ 15.1 µM)

The compounds below were run on Candida albicans (assay: Antifungal activity against Candida albicans MUCC 29 after 48 hrs by tube dilution method). Details: not given.
Format: functional
Method in brief: (§4)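 Tube dilution MIC as for bacteria (seven concentrations, 200–3.1 […]), with DMSO in place of DMF. Tubes inoculated with fungal culture and incubated 48 h at 37 °C. MIC read from presence or absence of growth.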

Compound | MIC [µg/mL]
COC(=O)[C@H](CCCNC(=N)N[N+](=O)[O-])NC(=O)[C@@H]1CCCN1C(=O)c1cc(I)c(-c2nc3cc(C)c(C)cc3[nH]2)c(I)c1 | 6 (≈ 7.23 µM)

The compounds below were run on Microsporum audouinii (assay: Antifungal activity against Microsporum audouinii MUCC 545 after 48 hrs by tube dilution method). Details: not given.
Format: functional
Method in brief: as §4

Compound | MIC [µg/mL]
COC(=O)[C@H](CCCNC(=N)N[N+](=O)[O-])NC(=O)[C@@H]1CCCN1C(=O)c1cc(I)c(-c2nc3cc(C)c(C)cc3[nH]2)c(I)c1 | 25 (≈ 30.1 µM)

These compounds were tested on Trichophyton benhamiae (assay: Antifungal activity against Trichophyton mentagrophytes MUCC 665 after 48 hrs by tube dilution method). Details: not given.
Format: functional, Arthroderma benhamiae
Method in brief: as §4

Compound | MIC [µg/mL]
COC(=O)[C@H](CCCNC(=N)N[N+](=O)[O-])NC(=O)[C@@H]1CCCN1C(=O)c1cc(I)c(-c2nc3cc(C)c(C)cc3[nH]2)c(I)c1 | 6 (≈ 7.23 µM)

The compounds below were run on Eudrilus (assay: Anthelmintic activity against Eudrilus sp. assessed as mean paralyzing time). Details: not given.
Format: functional
Method in brief: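 Earthworms exposed to test suspensions at 2 mg mL^-1 (0.2% w/v), made by triturating compound with Tween 80 (0.5%) and distilled water, then mechanically stirred 30 min. Mebendazole suspension prepared alike as reference. Paralysis and death times recorded; death confirmed by no movement in 50 °C water. Means from triplicate sets.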

Compound | Time [min]
COC(=O)[C@H](CCCNC(=N)N[N+](=O)[O-])NC(=O)[C@@H]1CCCN1C(=O)c1cc(I)c(-c2nc3cc(C)c(C)cc3[nH]2)c(I)c1 | 19.43
